Source: publication PMC4955683 (Nature chemical biology, 2016)

Experiments:
[1] = system: H3K9 palmitoyl, TNFα myristoyl and H3K9 octanoyl peptides; assay: Defatty-acylation assay on other fatty-acyl peptides; assay type: biochemical
H3K9 acetyl peptide = assay: Deacetylation assay, SIRT6 WT and mutants purified from E. coli; assay type: biochemical; conditions: 2 µM SIRT6, 25 µM H3K9 acetyl peptide, 1 mM NAD+, 300 µM palmitic acid, 37°C, 2 hours
How it was run: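 Full-length human SIRT6 (WT or mutant) was expressed from pET28a in E. coli BL21(DE3). Reactions (40 µL) contained 25 mM Tris-HCl pH 8.0, 50 mM NaCl and 1 mM DTT plus the listed components. They were quenched with an equal volume of cold acetonitrile and centrifuged. Supernatants were run on C18 HPLC using a water/acetonitrile 0.1% TFA gradient to quantify deacetylated H3K9 peptide.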

H3K9 myristoyl peptide [2] = assay: Defatty-acylation assay, SIRT6 purified from HEK 293T cells; assay type: biochemical; conditions: 0.2 µM SIRT6 from HEK293T cells, 5 µM Myr-H3K9, 1 mM NAD+, 37°C, 60 min
How it was run: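 SIRT6 WT or mutants were affinity-purified from HEK 293T lysates on anti-Flag gel, eluted with 3X FLAG peptide and buffer-exchanged on a 10 kDa membrane. Reaction buffer was 25 mM Tris-HCl pH 8.0, 50 mM NaCl, 1 mM DTT. Reactions were quenched with cold acetonitrile and centrifuged, and supernatants were analysed by C18 reverse-phase HPLC (water/acetonitrile, 0.1% TFA) for H3K9 peptide formation.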

H3K9 myristoyl peptide [3] = assay: Demyristoylation steady-state kinetics; assay type: biochemical
[4] = system: SIRT6 (self ADP-ribosylation); assay: In vitro mono-ADP-ribosylation assay; assay type: biochemical, human; conditions: 2.5 µM SIRT6, 50 µM 6-alkyne-NAD, 30°C, 30 min
How it was run: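 Reactions contained SIRT6 WT or mutants in 25 mM Tris-HCl pH 8.0, 50 mM NaCl, 1 mM DTT, with NAD+ replacing 6-alkyne-NAD as negative control. Click chemistry with BODIPY-N3, TBTA, CuSO4 and TCEP ran 30 min at room temperature. Samples were boiled in SDS buffer, separated on 12% SDS-PAGE and destained 2 h, and ADP-ribosylation was read as in-gel BODIPY fluorescence.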

[5] = NAD+ binding by intrinsic tryptophan fluorescence; conditions: read-out: Kd for NAD^+ in the presence of H3K9 acetyl peptide, 1 mM H3K9 acetyl peptide
How it was run: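 SIRT6 (3 µM) in 25 mM Tris-HCl pH 7.4, 150 mM NaCl, 10% glycerol was premixed with 1 mM tryptophan-free Ac-H3K9 and titrated with NAD+. Excitation was 295 nm with emission scanned 320–390 nm, using peak maxima. Fraction bound was (F−F0)/(Fsat−F0), and Kd came from a one-site quadratic binding fit with [E] = 3 µM.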

[6] = HPLC analysis of SIRT6 binding to NAD+; conditions: 10 µM SIRT6 incubated with 10 µM NAD+, 10 kDa cutoff membrane
How it was run: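 SIRT6 (10 µM; WT, G60A or H133Y) was incubated with 10 µM NAD+ in 25 mM Tris-HCl pH 8.0, 50 mM NaCl for 30 min at room temperature. The mix was diluted to 500 µL and spun through a 10 kDa membrane (15,000 g, 20 min). The filtrate (unbound NAD+) was lyophilized, redissolved in water and quantified by HPLC.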

[7] = Thermal shift assay and tryptophan fluorescence emission spectra; assay type: physicochemical
[8] = system: acetyl-H3K9 and acetyl-H3K56; assay type: cell-based, Human; conditions: flag-tagged SIRT6 overexpressed in SIRT6 KO 293T cells
How it was run: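 Sirt6 KO HEK 293T cells in DMEM/10% heat-inactivated FBS were transiently transfected with SIRT6 WT, mutants or empty pCMV4a. Blots were probed with Ac-H3K9, Ac-H3K56 and histone H3 antibodies (1:5000; acetyl antibodies 4 °C 12 h), then secondary antibody (1:3000, 1 h RT). Detection was by ECL chemiluminescence; band intensities were quantified as mean ± s.d. of three replicates.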

TNFα = assay: ELISA analysis of TNFα secretion in MEFs; assay type: cell-based, Human; conditions: SIRT6 stably expressed in Sirt6 KO MEFs
[9] = system: IAP2, GLS, RPL3 and MnSOD; assay: mRNA levels of SIRT6-regulated genes in Sirt6 KO MEFs; assay type: cell-based, mouse; conditions: SIRT6 overexpressed in Sirt6 KO MEFs
Sirt6 KO MEFs [10] = assay: Cell viability after glucose starvation; assay type: cell-based, mouse; conditions: SIRT6 expressed in Sirt6 KO MEFs, glucose free medium 72 h
How it was run: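 Stable SIRT6-expressing Sirt6 KO MEFs were selected with […] puromycin 48 h post-infection, with empty pCDH vector as control, and grown in DMEM/10% heat-inactivated FBS. Cells were seeded at 3,000/well and switched after 48 h to glucose-free DMEM/10% FBS for 72 h. They were then fixed in cold methanol, stained with 0.2% crystal violet, solubilized in 0.5% SDS/50% ethanol, and read at 550 nm.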

Sirt6 KO MEFs [11] = assay: Secreted and intracellular protein levels in MEFs; assay type: cell-based, mouse; conditions: SIRT6 overexpressed in Sirt6 KO cells
How it was run: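 MEFs at 90% confluence were washed with PBS and serum-free DMEM, then kept in serum-free DMEM for 12 h. Medium was cleared at 500 g (5 min) and 3,000 g (10 min) and concentrated on 10 kDa filters. Western blots were probed for VCP, RPL17, RPS7, COL5A1, COL6A1 and CXCL1 (1:1000, 4 °C 12 h), followed by secondary antibody (1:3000, 1 h RT) and ECL detection.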

RPL17 and RPS7 = RPL17 and RPS7 in exosomes from MEFs; assay type: cell-based, mouse; conditions: exosomes from Sirt6 KO MEFs expressing SIRT6
How it was run: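 MEFs at 90% confluence were washed with PBS and serum-free DMEM, then conditioned in serum-free medium for 12 h. Medium was cleared at 500 g (5 min) and 3,000 g (20 min), then passed through a 0.2 µm filter. Filtrate was ultracentrifuged at 100,000 g for 2 h, and pellets were washed, re-pelleted and lysed in NP-40 buffer. Blots used RPL17/RPS7 antibodies (1:1000, 4 °C 12 h) with ECL detection.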

Substance	defatty-acylase activity on other fatty-acyl peptides [1]	H3K9 acetyl peptide hydrolyzed/converted to H3K9 peptide (H3K9 acetyl peptide)	defatty-acylase activity, substrate conversion (H3K9 myristoyl peptide [2]) [%]	decrease of kcat of demyristoylation versus SIRT6 WT (H3K9 myristoyl peptide [3]) [fold]	increase of Km of demyristoylation versus SIRT6 WT (H3K9 myristoyl peptide [3]) [fold]	ADP-ribosyltransferase (ART) activity [4]	Kd [5] [µM]	NAD^+ bound to SIRT6 [6] [%]	stability and fluorescence with H3K9 myristoyl peptide ([7]; 0.1 mM H3K9 myristoyl peptide)	stability and fluorescence with H3K9 acetyl peptide ([7]; 1 mM H3K9 acetyl peptide)	thermal stability ([7]; without peptide, versus SIRT6 WT, 37 to 62 °C for 3 min)	H3K9 and H3K56 acetylation levels in cells [8]	TNFα secretion (TNFα)	transcriptional suppression of IAP2, GLS, RPL3 and MnSOD [9]	glucose starvation-caused cell death (Sirt6 KO MEFs [10])	secreted levels of Group 1 proteins (RPL17, RPS7, VCP) (Sirt6 KO MEFs [11])	secreted levels of Group 2 proteins (COL6A1, COL5A1, CXCL1) (Sirt6 KO MEFs [11])	RPL17 and RPS7 in exosomes (RPL17 and RPS7)
SIRT6 G60A	robust defatty-acylase activities	approximately 1.8%	25.6	1.9	1.8	no observable ART activity	634 ± 91	2.0 ± 0.7	became similar to those of SIRT6 WT	not affected	decreased thermal stability	no detectable deacetylase activity in cells	promoted TNFα secretion	could not	neither SIRT6 G60A nor H133Y did	decreased the secreted levels to that in Sirt6 WT cells	restored the secreted levels to that in Sirt6 WT cells	not in exosomes
SIRT6 H133Y								59 ± 3					no effect on TNFα secretion					can be detected
SIRT6 R65A						weak self ADP-ribosylation activities												
